Compound activity as filed in PubChem BioAssay.
Shown are actives, neighbours in structure and some others; about 2.3% of the full set was active somewhere.
Ecoli WT expand: growth inhibitors of wild-type E. coli, primary screen, strain BW25113, expanded library, OD600; OD600 absorbance; growth inhibition, % at 100 µM; 98,000 compounds, 0.15% hits; AID 710, 2007;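 active means growth inhibition above about 50% at one test dose, limit read from the data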;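 further: growth measured after 20 h incubation at 37 °C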
AP ELISA ortho: alternative complement pathway inhibitors, primary screen, biochemical, ELISA, human serum, orthogonally pooled compounds; AID 1235, 2008; inhibition, % at 5 µM; 62,000 compounds, 0.08% hits; LPS-coated ELISA, C3 deposition; tested in compound mixtures;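 active means inhibition above 30% in each of the two pooled mixtures holding the compound, so the lower value exceeds 30%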;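 further: 0% = serum in Mg-EGTA without compound and 100% = EDTA serum blank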
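Assay system: human serum alternative complement pathway, C3 deposition on LPS-coated wells; Dosing: 5 µM per compound in ten-compound mixtures; Detection: Anti-C3 ELISA, OD 450 nm; Buffer or medium: Mg2+-EGTA GVB++ buffer containing human serum at 1:15 dilution; Timing: 1 h at 37 °C; Replication: two different pools per compound.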
PLAP act: PLAP enzyme activators, biochemical, luminescence, HTS. Alkaline phosphatase, placental type (Homo sapiens), P05187. purified PLAP enzyme, luminescent substrate read-out; hits give high values. activation fold at 20 µM. 96,000 compounds, 1.2% hits. AID 696, 2007; in the data active means activation fold above about 2
HePTP inhibitor: inhibitors of human HePTP phosphatase, primary screen, biochemical, absorbance, leukemia target. Tyrosine-protein phosphatase non-receptor type 7 (Homo sapiens), P35236. AID 521, 2006. inhibition, % at 20 µM. recombinant HePTP phosphatase activity, OD absorbance. 110,000 compounds, 0.64% hits; in the data active means inhibition above about 50%;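 further: plate controls were vehicle for no effect and reference inhibitor for full effect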
Target sequence (P35236 whole entry, looked up): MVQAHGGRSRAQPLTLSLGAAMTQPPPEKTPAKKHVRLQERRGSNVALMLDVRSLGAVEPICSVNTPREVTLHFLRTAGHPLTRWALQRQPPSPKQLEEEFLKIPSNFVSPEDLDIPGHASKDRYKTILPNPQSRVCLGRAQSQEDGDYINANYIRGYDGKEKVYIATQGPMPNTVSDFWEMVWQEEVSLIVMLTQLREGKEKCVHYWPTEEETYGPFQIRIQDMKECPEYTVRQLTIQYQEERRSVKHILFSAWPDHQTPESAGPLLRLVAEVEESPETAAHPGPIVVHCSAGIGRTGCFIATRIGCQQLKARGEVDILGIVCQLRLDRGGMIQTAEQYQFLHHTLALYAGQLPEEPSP
tolC growth inh: growth inhibitors of E. coli tolC mutant, primary screen, strain BW25113 ΔtolC::kan, 384-well; OD615; growth inhibition, % at 10 µM (by protocol); 65,000 compounds, 2.2% hits; AID 573, 2007;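 active means growth inhibition at or above a cutoff equal to the mean over every tested compound plus 3 SD, cut at about 60% in these data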;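 further: growth measured after 20 h incubation at 37 °C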
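test system = E. coli BW25113 ΔtolC::kan bacteria | medium = LB with kanamycin 50 µg/mL | signal = OD at 615 nm | schedule = 37 °C, 20 h exposure | evaluation = % inhibition of E. coli growth | compound dosing = one dose of 10 µM final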
* = called active by the depositor; / = not tested or not shown; ! = not confirmed by another sample.

SMILES | Ecoli WT expand | AP ELISA ortho | PLAP act | HePTP inhibitor | tolC growth inh
Cc1ccccc1/C=N/N=C1\NC(=O)C(Cc2cccc([N+](=O)[O-])c2)S1 (centres undefined) | / | / | / | -4 | /
O=C(C#Cc1ccccc1)Nc1ccc(Cl)cc1 | / | / | / | 0 | /
Cc1ccc(C(C)C)c(OCCNC(=O)c2ccc(Cl)cc2Cl)c1 | / | / | / | 3 | /
O=C(COc1ccc(Br)cc1)Nc1ccc2oc(-c3ccccc3F)nc2c1 | / | / | / | 5 | /
Clc1ccc(/C=N\Nc2nc3ccccc3o2)c(Cl)c1 | / | / | / | 3 | /
Cc1cc(OCC(=O)Nc2ccc3c(c2)OCO3)ccc1Br | / | / | / | -1 | /
CC(C)CNC(=S)NNC(=O)c1ccc2c(c1)OCO2 | 3 | / | 1.7 | / | /
Cc1nn(-c2ccccc2)c2sc(C(=O)O)cc12 | -7 | 7 | 1 | 6 | 2
Cc1cc(NCCCn2ccnc2)n2ncc(-c3ccccc3)c2n1 | 11 | 11 | 2.3* | 7 | 23
Nc1ncncc1-c1ccc([N+](=O)[O-])cc1 | 78* | / | 0.9 | / | /
O=C(Nc1ccc(Cl)c([N+](=O)[O-])c1)c1ccc2c(c1)OCO2 | / | / | / | 12 | /
Cc1ccc(OCC(=O)N/N=C\c2ccccc2C)cc1 | / | / | / | -4 | /
O=C(COc1ccccc1)Nc1ccccc1N1CCCCC1 | 6 | -2 | 1.1 | -1 | 92*
CCOC(=O)N1CCN(CC(=O)Nc2c(C(=O)OC)[nH]c3cc(C)ccc23)CC1 | 7 | / | 1.4 | / | /
O=C(Nc1ccc2oc(-c3ccccc3Cl)nc2c1)c1ncn[nH]1 | -6 | 0 | 2* | -2 | 14
CC(=O)Oc1cccc(N2C(=O)c3ccc(C(=O)c4ccc5c(c4)C(=O)N(c4cccc(OC(C)=O)c4)C5=O)cc3C2=O)c1 | / | / | / | 2 | /
O=C(Nc1ccccc1OC(F)(F)F)c1sc2ccccc2c1Cl | / | / | / | -4 | /
Clc1ccc(OCc2nnc(-c3ccccc3Br)o2)cc1 | 3 | 12 | 0.9 | 2 | 63*
CC(=O)c1cccc(NC(=O)c2ccc(-c3cc(Cl)ccc3Cl)o2)c1 | / | / | / | 5 | /
O=C(N/N=C\c1cc(I)ccc1O)c1ccc(Br)cc1 | / | / | / | 103* | /
Cc1cc(Br)ccc1NC(=O)CNC(=O)CN(C)Cc1nc2ccccc2c(=O)[nH]1 | 1 | 20 | / | 5 | 14
COc1ccccc1N1CCN(c2ncnc3c2oc2ccccc23)CC1 | -4 | 33* | 1.3 | 7 | 35
COc1cc(/C=C2\SC(=S)N(C3CCCCC3)C2=O)ccc1OC(=O)c1cccc(C)c1 | / | / | / | -1 | /
COCCCNC(=S)NNC(=S)Nc1ccc(F)cc1F | 1 | / | 2.7* | / | /
COCCCNC(=S)NNC(=O)c1ccc2c(c1)OCO2 | 1 | / | 2.2* | / | /
SMILES | Ecoli WT expand | AP ELISA ortho | PLAP act | HePTP inhibitor | tolC growth inh
Cc1cc(Cl)ccc1NC(=O)CSc1nnc(Cc2cccs2)n1Cc1ccco1 | -7 | 8 | 1.1 | 9 | 75*
CC(C)c1nc(N2CCN(C(=O)c3ccco3)CC2)c2c3c(sc2n1)CCCC3 | 3 | 10 | 1.4 | -1 | 79*
CN(C)CC(=O)C12CC3CCC(CC(C3)C1)C2 | / | / | / | -2 | /
Cc1cc2nc(-c3cc(NC(=O)c4cccc([N+](=O)[O-])c4)ccc3Cl)oc2cc1C | / | / | / | -3 | /
COc1cccc(C(O)c2nc3ccccc3n2C(C)C)c1 (centres undefined) | 10 | / | 2.4* | -9 | /
CCCCN(CC)S(=O)(=O)c1ccc(C(=O)Nc2nnc(CSC)o2)cc1 | 12 | 16 | 1.2 | 16 | 98*
CCCC1=C(C(=O)OCC)C(c2cc(Cl)cc(OC)c2OCC(=O)OCC)NC(=O)N1 (centres undefined) | 6 | 5 | 1.2 | 14 | 83*
CCc1nc2ccccc2c(=O)n1NC(=O)c1c(O)c2ccccc2[nH]c1=O | -8 | -7 | 1 | -3 | 85*
CCOC(=O)c1[nH]c2ccc(F)cc2c1NC(=O)CN1CCN(C/C=C/c2ccccc2)CC1 | 0 | 16 | 1.4 | 3 | 98*
C/C(=N\NC(=O)c1c[nH]c2ccccc12)c1ccco1 | 15 | / | 2.3* | 1 | /
O=C(O)c1ccc(-c2ccc(C=C3C(=O)c4ccccc4C3=O)o2)cc1Cl | / | / | / | 52* | /
COc1c(N2CCN(C(=S)NCc3ccccc3)C(C)C2)c(F)cc2c(=O)c(C(=O)O)cn(C3CC3)c12 (centres undefined) | 88* | / | 1 | / | /
O=S(=O)(c1ccc2nc(COc3ccccc3)[nH]c2c1)N1CCOCC1 | 4 | 0 | 2* | 5 | 9
CCCCn1c(N2CCC(Cc3ccccc3)CC2)nc2c1c(=O)[nH]c(=O)n2C | -14 | -5 | 0.9 | 0 | 100*
Cc1cc(=O)[nH]c(-n2[nH]c(C)cc2=O)n1 | -8 | / | 2.2* | / | /
CCOC(=O)c1ccccc1NC(=O)CN(c1cccc(Br)c1)S(=O)(=O)c1ccccc1 | / | / | / | -7 | /
CCCn1c(CN(Cc2ccccc2)Cc2ccccc2)nc2c1c(=O)n(C)c(=O)n2C | 2 | 21 | 1.6 | 6 | 65*
CCn1c(-c2ccccc2C)n[nH]c1=S | / | / | / | 1 | /
CC(NC(=O)CN(C)Cc1nc2ccccc2c(=O)[nH]1)c1ccccc1 (centres undefined) | -4 | / | 2.3* | / | /
CCOC(=O)N/N=C(/C)c1ccc([N+](=O)[O-])o1 | 51* | / | 1 | / | /
COc1ccc(C(=O)NC2CCSC2=O)cc1[N+](=O)[O-] (centres undefined) | / | / | / | -7 | /
CC(=O)NC1=NC(=O)/C(=C/c2cc(C)n(-c3cccc(C(=O)O)c3)c2C)S1 | / | / | / | 101* | /
CCCCCCc1ccc(-c2ncc(N)cn2)cc1 | 15 | 18 | 1.3 | 11 | 100*
O=C(c1ccc(F)cc1)N1CCN(c2ccc(Cl)cc2)CC1 | / | / | / | 0 | /
CCCc1ccc(Oc2cn[nH]c2-c2ccc(O)c(C)c2O)cc1 | 12 | -4 | 2.2* | -3 | 100*
SMILES | Ecoli WT expand | AP ELISA ortho | PLAP act | HePTP inhibitor | tolC growth inh
Cc1ccc(C(C)C)c(Oc2nnnn2-c2ccccc2)c1 | 8 | 9 | 0.9 | -12 | 92*
Cc1sc(NC(=O)/C=C/c2ccccc2)c(C(=O)OC(C)C)c1C | / | / | / | 5 | /
CS(=O)(=O)N1CCN(c2ccccc2NC(=O)c2cccs2)CC1 | 2 | 15 | 1 | 7 | 2
COc1ccc(NC(=O)COc2ccc(C(C)(C)c3ccccc3)cc2)c(OC)c1 | / | / | / | 102* | /
Cc1nc(N)sc1C(=O)N/N=C/C=C/c1ccccc1 | / | / | / | -5 | /
O=C(Cc1cn2ccsc2n1)Nc1nc2c(s1)CCCC2 | 9 | 15 | 2* | 6 | 59
CCC1CCC/C1=N\NC(=O)c1cc(C)[nH]n1 (centres undefined) | 5 | / | 2.3* | / | /
COc1cc(/C=C2\SC(=S)N(C(C(=O)O)C(C)C)C2=O)ccc1O (centres undefined) | / | / | / | 1 | /
